System: HEK-293T
Assay: Multiplex assay against HEK293T
Assay type: toxicity, cell-based
Settings: human
Summary of the method: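 Imaging took place on a CQ1 microscope at 37°C and 5% CO2 once compound had been added to live cells stained at seeding with Hoechst33342, BioTracker Green Microtubule Cytoskeleton Dye, MitoTracker Red and Annexin V Alexa Fluor 680. CellPathfinder machine-learning gating classed cells as Hoechst high-intensity objects or normal cells, classed normal cells as having healthy, pyknosed or fragmented nuclei, and classed pyknosed cells as mitotic or apoptotic. Tubulin, mitochondrial-mass and membrane-permeability phenotypes are per cents of the healthy-nucleus cells.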

[1] = 12 h, 1 µM, compound concentration 1 uM, replicate 1
[2] = 12 h, 1 µM, compound concentration 1 uM, replicate 2
[3] = 12 h, 10 µM, compound concentration 10 uM, replicate 1
[4] = 12 h, 10 µM, compound concentration 10 uM, replicate 2
[5] = 24 h, 1 µM, compound concentration 1 uM, replicate 1
[6] = 24 h, 1 µM, compound concentration 1 uM, replicate 2
[7] = 24 h, 10 µM, compound concentration 10 uM, replicate 1
[8] = 24 h, 10 µM, compound concentration 10 uM, replicate 2
[9] = 48 h, 1 µM, compound concentration 1 uM, replicate 1
[10] = 48 h, 1 µM, compound concentration 1 uM, replicate 2
[11] = 48 h, 10 µM, compound concentration 10 uM, replicate 1
[12] = 48 h, 10 µM, compound concentration 10 uM, replicate 2

O=C(O)Cc1ccccc1Nc1c(Cl)cccc1Cl [DICLOFENAC]
Population Apoptotic (%) [1]: 36%
Population Fragmented Nuclei (%) [1]: 7%
Population Healthy Nuclei (%) [1]: 77%
Population Hoechst High Intensity Objects (%) [1]: 5%
Population Membrane Permeable-Phenotype (%) [1]: 0%
Population Mitochondria Different-Phenotype (%) [1]: 53%
Population Mitotic Cells (%) [1]: 63%
Population Normal (%) [1]: 94%
Population Pyknosed Nuclei (%) [1]: 14%
Population Tubulin-Different-Phenotype (%) [1]: 32%
Total Cell Count [1]: 376
Population Apoptotic (%) [2]: 52%
Population Healthy Nuclei (%) [2]: 79%
Population Hoechst High Intensity Objects (%) [2]: 10%
Population Mitochondria Different-Phenotype (%) [2]: 61%
Population Mitotic Cells (%) [2]: 47%
Population Normal (%) [2]: 89%
Population Pyknosed Nuclei (%) [2]: 13%
Population Tubulin-Different-Phenotype (%) [2]: 23%
Total Cell Count [2]: 324
Population Apoptotic (%) [3]: 30%
Population Fragmented Nuclei (%) [3]: 7%
Population Healthy Nuclei (%) [3]: 77%
Population Hoechst High Intensity Objects (%) [3]: 6%
Population Membrane Permeable-Phenotype (%) [3]: 0%
Population Mitochondria Different-Phenotype (%) [3]: 45%
Population Mitotic Cells (%) [3]: 69%
Population Normal (%) [3]: 93%
Population Pyknosed Nuclei (%) [3]: 14%
Population Tubulin-Different-Phenotype (%) [3]: 35%
Total Cell Count [3]: 480
Population Apoptotic (%) [4]: 57%
Population Healthy Nuclei (%) [4]: 75%
Population Hoechst High Intensity Objects (%) [4]: 14%
Population Mitochondria Different-Phenotype (%) [4]: 68%
Population Mitotic Cells (%) [4]: 42%
Population Normal (%) [4]: 85%
Population Pyknosed Nuclei (%) [4]: 17%
Total Cell Count [4]: 370
Population Apoptotic (%) [5]: 30%
Population Fragmented Nuclei (%) [5]: 7%
Population Healthy Nuclei (%) [5]: 76%
Population Hoechst High Intensity Objects (%) [5]: 3%
Population Membrane Permeable-Phenotype (%) [5]: 0%
Population Mitochondria Different-Phenotype (%) [5]: 44%
Population Mitotic Cells (%) [5]: 69%
Population Normal (%) [5]: 96%
Population Pyknosed Nuclei (%) [5]: 15%
Population Tubulin-Different-Phenotype (%) [5]: 24%
Total Cell Count [5]: 456
Population Apoptotic (%) [6]: 45%
Population Fragmented Nuclei (%) [6]: 6%
Population Healthy Nuclei (%) [6]: 78%
Population Hoechst High Intensity Objects (%) [6]: 10%
Population Mitochondria Different-Phenotype (%) [6]: 37%
Population Mitotic Cells (%) [6]: 54%
Population Normal (%) [6]: 89%
Population Pyknosed Nuclei (%) [6]: 14%
Population Tubulin-Different-Phenotype (%) [6]: 9%
Total Cell Count [6]: 418
Population Apoptotic (%) [7]: 25%
Population Fragmented Nuclei (%) [7]: 10%
Population Healthy Nuclei (%) [7]: 77%
Population Hoechst High Intensity Objects (%) [7]: 4%
Population Membrane Permeable-Phenotype (%) [7]: 0%
Population Mitochondria Different-Phenotype (%) [7]: 29%
Population Mitotic Cells (%) [7]: 74%
Population Normal (%) [7]: 95%
Population Pyknosed Nuclei (%) [7]: 12%
Population Tubulin-Different-Phenotype (%) [7]: 29%
Total Cell Count [7]: 650
Population Apoptotic (%) [8]: 49%
Population Healthy Nuclei (%) [8]: 75%
Population Hoechst High Intensity Objects (%) [8]: 9%
Population Mitochondria Different-Phenotype (%) [8]: 50%
Population Mitotic Cells (%) [8]: 50%
Population Normal (%) [8]: 90%
Population Pyknosed Nuclei (%) [8]: 14%
Population Tubulin-Different-Phenotype (%) [8]: 26%
Total Cell Count [8]: 462
Population Apoptotic (%) [9]: 23%
Population Fragmented Nuclei (%) [9]: 11%
Population Healthy Nuclei (%) [9]: 82%
Population Hoechst High Intensity Objects (%) [9]: 2%
Population Membrane Permeable-Phenotype (%) [9]: 1%
Population Mitochondria Different-Phenotype (%) [9]: 22%
Population Mitotic Cells (%) [9]: 76%
Population Normal (%) [9]: 97%
Population Pyknosed Nuclei (%) [9]: 6%
Population Tubulin-Different-Phenotype (%) [9]: 15%
Total Cell Count [9]: 730
Population Apoptotic (%) [10]: 33%
Population Fragmented Nuclei (%) [10]: 15%
Population Healthy Nuclei (%) [10]: 79%
Population Mitochondria Different-Phenotype (%) [10]: 16%
Population Mitotic Cells (%) [10]: 66%
Population Pyknosed Nuclei (%) [10]: 4%
Population Tubulin-Different-Phenotype (%) [10]: 10%
Total Cell Count [10]: 697
Population Apoptotic (%) [11]: 36%
Population Fragmented Nuclei (%) [11]: 12%
Population Healthy Nuclei (%) [11]: 80%
Population Hoechst High Intensity Objects (%) [11]: 3%
Population Membrane Permeable-Phenotype (%) [11]: 1%
Population Mitochondria Different-Phenotype (%) [11]: 17%
Population Mitotic Cells (%) [11]: 63%
Population Normal (%) [11]: 96%
Population Pyknosed Nuclei (%) [11]: 7%
Population Tubulin-Different-Phenotype (%) [11]: 18%
Total Cell Count [11]: 883
Population Fragmented Nuclei (%) [12]: 16%
Population Healthy Nuclei (%) [12]: 75%
Population Hoechst High Intensity Objects (%) [12]: 4%
Population Membrane Permeable-Phenotype (%) [12]: 0%
Population Mitochondria Different-Phenotype (%) [12]: 36%
Population Normal (%) [12]: 95%
Population Tubulin-Different-Phenotype (%) [12]: 17%
Total Cell Count [12]: 649

CCCN1CCC[C@@H]2Cc3n[nH]cc3C[C@H]21.Cl [QUINPIROLE HYDROCHLORIDE]
Population Apoptotic (%) [1]: 32%
Population Fragmented Nuclei (%) [1]: 6%
Population Healthy Nuclei (%) [1]: 84%
Population Hoechst High Intensity Objects (%) [1]: 6%
Population Membrane Permeable-Phenotype (%) [1]: 0%
Population Mitochondria Different-Phenotype (%) [1]: 37%
Population Mitotic Cells (%) [1]: 67%
Population Normal (%) [1]: 93%
Population Pyknosed Nuclei (%) [1]: 9%
Population Tubulin-Different-Phenotype (%) [1]: 22%
Total Cell Count [1]: 447
Population Apoptotic (%) [2]: 63%
Population Fragmented Nuclei (%) [2]: 4%
Population Healthy Nuclei (%) [2]: 82%
Population Hoechst High Intensity Objects (%) [2]: 3%
Population Mitochondria Different-Phenotype (%) [2]: 67%
Population Mitotic Cells (%) [2]: 36%
Population Normal (%) [2]: 96%
Population Pyknosed Nuclei (%) [2]: 12%
Population Tubulin-Different-Phenotype (%) [2]: 26%
Total Cell Count [2]: 294
Population Apoptotic (%) [3]: 55%
Population Fragmented Nuclei (%) [3]: 11%
Population Healthy Nuclei (%) [3]: 72%
Population Hoechst High Intensity Objects (%) [3]: 9%
Population Membrane Permeable-Phenotype (%) [3]: 0%
Population Mitochondria Different-Phenotype (%) [3]: 53%
Population Mitotic Cells (%) [3]: 44%
Population Normal (%) [3]: 90%
Population Pyknosed Nuclei (%) [3]: 15%
Population Tubulin-Different-Phenotype (%) [3]: 40%
Total Cell Count [3]: 381
Population Apoptotic (%) [4]: 46%
Population Fragmented Nuclei (%) [4]: 5%
Population Healthy Nuclei (%) [4]: 78%
Population Hoechst High Intensity Objects (%) [4]: 5%
Population Mitochondria Different-Phenotype (%) [4]: 69%
Population Mitotic Cells (%) [4]: 53%
Population Normal (%) [4]: 94%
Population Pyknosed Nuclei (%) [4]: 16%
Population Tubulin-Different-Phenotype (%) [4]: 26%
Total Cell Count [4]: 312
Population Apoptotic (%) [5]: 30%
Population Fragmented Nuclei (%) [5]: 12%
Population Healthy Nuclei (%) [5]: 79%
Population Hoechst High Intensity Objects (%) [5]: 3%
Population Membrane Permeable-Phenotype (%) [5]: 0%
Population Mitochondria Different-Phenotype (%) [5]: 17%
Population Mitotic Cells (%) [5]: 70%
Population Normal (%) [5]: 96%
Population Pyknosed Nuclei (%) [5]: 8%
Population Tubulin-Different-Phenotype (%) [5]: 14%
Total Cell Count [5]: 600
Population Apoptotic (%) [6]: 29%
Population Fragmented Nuclei (%) [6]: 8%
Population Healthy Nuclei (%) [6]: 81%
Population Hoechst High Intensity Objects (%) [6]: 2%
Population Mitochondria Different-Phenotype (%) [6]: 37%
Population Normal (%) [6]: 97%
Population Pyknosed Nuclei (%) [6]: 9%
Population Tubulin-Different-Phenotype (%) [6]: 16%
Total Cell Count [6]: 390
Population Apoptotic (%) [7]: 45%
Population Fragmented Nuclei (%) [7]: 10%
Population Healthy Nuclei (%) [7]: 77%
Population Hoechst High Intensity Objects (%) [7]: 4%
Population Membrane Permeable-Phenotype (%) [7]: 0%
Population Mitochondria Different-Phenotype (%) [7]: 38%
Population Mitotic Cells (%) [7]: 54%
Population Normal (%) [7]: 95%
Population Pyknosed Nuclei (%) [7]: 11%
Population Tubulin-Different-Phenotype (%) [7]: 27%
Total Cell Count [7]: 529
Population Apoptotic (%) [8]: 43%
Population Fragmented Nuclei (%) [8]: 7%
Population Healthy Nuclei (%) [8]: 78%
Population Hoechst High Intensity Objects (%) [8]: 2%
Population Mitochondria Different-Phenotype (%) [8]: 43%
Population Mitotic Cells (%) [8]: 56%
Population Normal (%) [8]: 97%
Population Pyknosed Nuclei (%) [8]: 13%
Population Tubulin-Different-Phenotype (%) [8]: 13%
Total Cell Count [8]: 406
Population Apoptotic (%) [9]: 21%
Population Fragmented Nuclei (%) [9]: 16%
Population Healthy Nuclei (%) [9]: 76%
Population Hoechst High Intensity Objects (%) [9]: 1%
Population Membrane Permeable-Phenotype (%) [9]: 1%
Population Mitochondria Different-Phenotype (%) [9]: 9%
Population Mitotic Cells (%) [9]: 78%
Population Normal (%) [9]: 98%
Population Pyknosed Nuclei (%) [9]: 6%
Population Tubulin-Different-Phenotype (%) [9]: 10%
Total Cell Count [9]: 1105
Population Apoptotic (%) [10]: 33%
Population Fragmented Nuclei (%) [10]: 11%
Population Healthy Nuclei (%) [10]: 84%
Population Hoechst High Intensity Objects (%) [10]: 2%
Population Mitochondria Different-Phenotype (%) [10]: 19%
Population Mitotic Cells (%) [10]: 66%
Population Pyknosed Nuclei (%) [10]: 4%
Population Tubulin-Different-Phenotype (%) [10]: 8%
Total Cell Count [10]: 649
Population Apoptotic (%) [11]: 40%
Population Fragmented Nuclei (%) [11]: 15%
Population Healthy Nuclei (%) [11]: 78%
Population Hoechst High Intensity Objects (%) [11]: 2%
Population Membrane Permeable-Phenotype (%) [11]: 1%
Population Mitochondria Different-Phenotype (%) [11]: 23%
Population Mitotic Cells (%) [11]: 59%
Population Normal (%) [11]: 97%
Population Pyknosed Nuclei (%) [11]: 6%
Population Tubulin-Different-Phenotype (%) [11]: 15%
Total Cell Count [11]: 772
Population Apoptotic (%) [12]: 33%
Population Fragmented Nuclei (%) [12]: 13%
Population Healthy Nuclei (%) [12]: 80%
Population Hoechst High Intensity Objects (%) [12]: 1%
Population Membrane Permeable-Phenotype (%) [12]: 0%
Population Mitochondria Different-Phenotype (%) [12]: 28%
Population Mitotic Cells (%) [12]: 66%
Population Normal (%) [12]: 98%
Population Tubulin-Different-Phenotype (%) [12]: 13%
Total Cell Count [12]: 654
